ChEMBL document CHEMBL1135707, “Identification of potent and selective mechanism-based inhibitors of the cysteine protease cruzain using solid-phase parallel synthesis” (J Med Chem, 2002)
Values after ≈ are worked out from the molar mass of the structure shown.

Key:
Cruzipain = Cruzipain (Trypanosoma cruzi, UniProt P25779); assay: Inhibitory activity against cruzain, the major cysteine protease found in Trypanosoma cruzi
In short: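 Enzyme and inhibitor (in DMSO) preincubated 5 min before substrate addition. Read at ex 355/em 450 nm at four time points in the linear region. Activity taken against no-inhibitor controls, run in duplicate. Ki obtained from Williams–Morrison tight-binding fit.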

Procathepsin L = Procathepsin L (Homo sapiens, UniProt P07711); assay: Inhibitory activity against human Cathepsin L
In short: (§1)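 Buffer was 0.25 M sodium acetate pH 5.5 with 2 mM EDTA, 0.015% Brij-35 and 1 mM DTT. 5 min enzyme–inhibitor preincubation, ex 355/em 450 nm, duplicate wells. Ki obtained from Williams–Morrison fit.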

Cathepsin B = Cathepsin B (Homo sapiens, UniProt P07858); assay: Inhibitory activity against human Cathepsin B; in short: as §1
[1] = Aqueous solubility using UV analysis; type: physicochemical
In short: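 Solubility measured by an outside lab after 2 h preincubation of inhibitor in pH 7.4 aqueous buffer at 37 °C. Quantitated by UV absorbance at 211 nm.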

Sequence of Cruzipain (P25779 whole entry): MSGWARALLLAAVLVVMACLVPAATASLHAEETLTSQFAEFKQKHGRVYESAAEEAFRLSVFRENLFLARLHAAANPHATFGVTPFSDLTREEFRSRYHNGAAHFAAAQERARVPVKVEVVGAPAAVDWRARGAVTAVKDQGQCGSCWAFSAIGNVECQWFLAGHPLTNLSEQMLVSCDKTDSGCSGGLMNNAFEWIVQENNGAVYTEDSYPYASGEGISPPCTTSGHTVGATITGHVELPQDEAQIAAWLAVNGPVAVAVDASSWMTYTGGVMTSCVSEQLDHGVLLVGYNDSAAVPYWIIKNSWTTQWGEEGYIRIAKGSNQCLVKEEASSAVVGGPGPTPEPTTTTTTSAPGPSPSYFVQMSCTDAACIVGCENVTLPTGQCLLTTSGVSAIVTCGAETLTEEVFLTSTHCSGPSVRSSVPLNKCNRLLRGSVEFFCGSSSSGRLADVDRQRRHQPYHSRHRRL
Sequence of Procathepsin L (P07711 whole entry): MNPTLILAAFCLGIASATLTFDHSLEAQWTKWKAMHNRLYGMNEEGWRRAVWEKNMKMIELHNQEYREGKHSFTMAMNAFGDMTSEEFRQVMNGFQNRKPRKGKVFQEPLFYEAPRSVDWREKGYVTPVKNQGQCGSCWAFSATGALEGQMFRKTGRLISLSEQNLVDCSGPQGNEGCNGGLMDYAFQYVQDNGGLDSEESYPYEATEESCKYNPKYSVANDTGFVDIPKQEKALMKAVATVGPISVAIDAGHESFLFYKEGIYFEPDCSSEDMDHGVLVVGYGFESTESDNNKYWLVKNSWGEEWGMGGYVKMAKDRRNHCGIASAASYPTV

SMILES	Ki (Cruzipain) [nM]	Ki (Procathepsin L) [nM]	Ki (Cathepsin B) [nM]	solubility [1] [µM]
O=C(N[C@@H](Cc1ccccc1)C(=O)N[C@@H](Cc1ccccc1)C(=O)CSCCc1ccccc1)OCc1ccccc1	4.2	–	–	–
O=C(N[C@@H](Cc1ccccc1)C(=O)N[C@@H](Cc1ccccc1)C(=O)CSCCCc1ccccc1)OCc1ccccc1	2	2.8	45.4	–
CC(C)CCSCC(=O)[C@H](Cc1ccccc1)NC(=O)[C@H](Cc1ccccc1)NC(=O)OCc1ccccc1	30.1	–	–	–
O=C(N[C@@H](Cc1ccccc1)C(=O)N[C@@H](Cc1ccccc1)C(=O)CSCCCc1ccccc1)OCc1cccnc1	5.5	–	–	–
CCOC(=O)CCSCC(=O)[C@H](Cc1ccccc1)NC(=O)[C@H](CC(C)C)NC(=O)N1CCOCC1	69.6	–	–	–
CC(C)(C)SCC(=O)[C@H](Cc1ccccc1)NC(=O)[C@H](Cc1ccccc1)NC(=O)OCc1cccnc1	4.6	–	–	288 (≈ 154 µg/mL)
CCOC(=O)CCSCC(=O)[C@H](Cc1ccccc1)NC(=O)[C@H](Cc1ccccc1)NC(=O)OCc1ccccn1	30.4	–	–	–
O=C(N[C@@H](Cc1ccccc1)C(=O)N[C@@H](Cc1ccccc1)C(=O)CSC1CCCC1)OCc1ccccc1	34.3	–	–	–
CC(C)C[C@H](NC(=O)N1CCOCC1)C(=O)N[C@@H](Cc1ccccc1)C(=O)CSCCCc1ccccc1	131	–	–	–
CC(C)C[C@H](NC(=O)OCc1ccccc1)C(=O)N[C@@H](Cc1ccccc1)C(=O)CSC(C)(C)C	1.3	7.9	112	–
CCOC(=O)C(C)SCC(=O)[C@H](Cc1ccccc1)NC(=O)[C@H](Cc1ccccc1)NC(=O)OCc1ccccc1 (some centres undefined)	37	–	–	–
CC(C)(C)SCC(=O)[C@H](CCc1ccccc1)NC(=O)[C@H](Cc1ccccc1)NC(=O)OCc1cccnc1	1.4	9.6	600	–
CC(C)C[C@H](NC(=O)N1CCOCC1)C(=O)N[C@@H](Cc1ccccc1)C(=O)CSC(C)(C)C	59.7	–	–	–
CCOC(=O)CCSCC(=O)[C@H](Cc1ccccc1)NC(=O)[C@H](Cc1ccccc1)NC(=O)N1CCOCC1	59.1	–	–	–
CCOC(=O)CCSCC(=O)[C@H](Cc1ccccc1)NC(=O)[C@H](Cc1ccccc1)NC(=O)OCc1cccnc1	22.7	–	–	–
CCC(C)SCC(=O)[C@H](Cc1ccccc1)NC(=O)[C@H](Cc1ccccc1)NC(=O)OCc1ccccc1 (some centres undefined)	5.8	–	–	–
O=C(N[C@@H](Cc1ccccc1)C(=O)N[C@@H](Cc1ccccc1)C(=O)CSC1CCCCC1)OCc1ccccc1	7.5	–	–	–
CC(C)(C)CC(C)(CC(C)(C)C)SCC(=O)[C@H](Cc1ccccc1)NC(=O)[C@H](Cc1ccccc1)NC(=O)OCc1ccccc1	5	–	–	–
CC(C)(C)SCC(=O)[C@H](Cc1ccccc1)NC(=O)[C@H](Cc1ccccc1)NC(=O)OCc1ccccc1	2.5	1.7	45	70 (≈ 37.3 µg/mL)
CCOC(=O)CCSCC(=O)[C@H](Cc1ccccc1)NC(=O)[C@H](CC(C)C)NC(=O)OCc1ccccc1	8	–	–	–
CCOC(=O)CCSCC(=O)[C@H](Cc1ccccc1)NC(=O)[C@H](Cc1ccccc1)NC(=O)OCc1ccccc1	2.9	1.5	42.7	–

SMILES	Ki (Cruzipain) [nM]	Ki (Procathepsin L) [nM]	Ki (Cathepsin B) [nM]	solubility [1] [µM]
CC(C)(C)SCC(=O)[C@H](Cc1ccccc1)NC(=O)[C@H](Cc1ccccc1)NC(=O)N1CCOCC1	54.6	–	–	–
CC(C)C[C@H](NC(=O)OCc1ccccc1)C(=O)N[C@@H](Cc1ccccc1)C(=O)CSCCCc1ccccc1	1	4.7	136	–
CC(C)SCC(=O)[C@H](Cc1ccccc1)NC(=O)[C@H](Cc1ccccc1)NC(=O)OCc1ccccc1	4.6	–	–	–
CC(C)C[C@H](NC(=O)OCc1ccccc1)C(=O)N[C@@H](Cc1ccccc1)C(=O)CSC(C)C	7.8	–	–	–
COc1ccc(CSCC(=O)[C@H](Cc2ccccc2)NC(=O)[C@H](Cc2ccccc2)NC(=O)OCc2ccccc2)cc1	32.4	–	–	–
CC(C)C[C@H](NC(=O)OCc1cccnc1)C(=O)N[C@@H](CCc1ccccc1)C(=O)CSCCCc1ccccc1	1.1	144	1700	–
O=C(N[C@@H](Cc1ccccc1)C(=O)N[C@@H](Cc1ccccc1)C(=O)CSCc1ccccc1)OCc1ccccc1	44	–	–	–
CC(C)(C)c1ccc(CSCC(=O)[C@H](Cc2ccccc2)NC(=O)[C@H](Cc2ccccc2)NC(=O)OCc2ccccc2)cc1	22	–	–	–
CC(C)(C)CC(C)(C)SCC(=O)[C@H](Cc1ccccc1)NC(=O)[C@H](Cc1ccccc1)NC(=O)OCc1ccccc1	10.4	–	–	–
CC(C)C[C@H](NC(=O)OCc1ccccn1)C(=O)N[C@@H](Cc1ccccc1)C(=O)CSC(C)(C)C	13.8	–	–	–
CCOC(=O)CSCC(=O)[C@H](Cc1ccccc1)NC(=O)[C@H](Cc1ccccc1)NC(=O)OCc1ccccc1	31.2	–	–	–
O=C(CSCCCc1ccccc1)[C@H](Cc1ccccc1)NC(=O)[C@H](Cc1ccccc1)NC(=O)N1CCOCC1	216	–	–	–
O=C(N[C@@H](Cc1ccccc1)C(=O)N[C@@H](Cc1ccccc1)C(=O)CSCc1ccc(Cl)cc1)OCc1ccccc1	82.7	–	–	–
CC(C)C[C@H](NC(=O)OCc1cccnc1)C(=O)N[C@@H](Cc1ccccc1)C(=O)CSC(C)(C)C	4.8	–	–	378 (≈ 189 µg/mL)
CNC(=O)CSCC(=O)[C@H](Cc1ccccc1)NC(=O)[C@H](Cc1ccccc1)NC(=O)OCc1ccccc1	15	–	–	–
CC(C)C[C@H](NC(=O)OCc1cccnc1)C(=O)N[C@@H](CCc1ccccc1)C(=O)CSC(C)(C)C	2	44	1300	–
CC(=O)NCCSCC(=O)[C@H](Cc1ccccc1)NC(=O)[C@H](Cc1ccccc1)NC(=O)OCc1ccccc1	34.3	–	–	–
CC(C)C[C@H](NC(=O)OCc1ccncc1)C(=O)N[C@@H](Cc1ccccc1)C(=O)CSC(C)(C)C	14.1	28.8	4800	–
O=C(N[C@@H](Cc1ccccc1)C(=O)N[C@@H](CCc1ccccc1)C(=O)CSCCCc1ccccc1)OCc1cccnc1 (stereo in doubt; 16d)	5.4	–	–	–
O=C(N[C@@H](Cc1ccccc1)C(=O)N[C@@H](CCc1ccccc1)C(=O)CSCCCc1ccccc1)OCc1cccnc1 (stereo in doubt; 16e)	0.9	28.8	700	–
